Data on two compounds can be found in ChEMBL document CHEMBL1157626, “A concise synthesis of 1,4-dihydro-[1,4]diazepine-5,7-dione, a novel 7-TM receptor ligand core structure with melanocortin receptor agonist activity” (Bioorg Med Chem, 2010).

Data set [1] in a line: Tmax in Sprague-Dawley rat at 10 mg/kg, po. In kind it is ADME, organism-based. The settings on record: in vivo. Also on record: dose 10 mg/kg, route oral. The essentials: (§1)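 Single oral dose to Sprague Dawley rats, given as a suspension in 50% PEG/25% EtOH/25% H2O. Plasma samples collected over time to build the pharmacokinetic profile.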
Data set [2] addresses T1, Melanocyte-stimulating hormone receptor (Homo sapiens, UniProt Q01726). As to the kind of experiment: Agonist activity at human MC1R expressed in CHO cells after 4 hrs by luciferase reporter gene assay. Type of data set: functional, cell-based. The settings on record: read-out: pEC50 (converted). The method, boiled down: (§2)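 CHO-6xCRE-luc+ cells expressing the human receptor, plated at 4000 cells/well in DMEM/F12 with 10% FBS 48 h before assay. Switched to serum-free medium 16 h before compound addition, then incubated 4 h at 37 °C. Luciferase read after 10 min dark adaptation. Activity expressed as % of fold stimulation by 1 × 10^-7 M NDP-aMSH (duplicate control wells).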
Target sequence in this assay (Q01726 whole entry): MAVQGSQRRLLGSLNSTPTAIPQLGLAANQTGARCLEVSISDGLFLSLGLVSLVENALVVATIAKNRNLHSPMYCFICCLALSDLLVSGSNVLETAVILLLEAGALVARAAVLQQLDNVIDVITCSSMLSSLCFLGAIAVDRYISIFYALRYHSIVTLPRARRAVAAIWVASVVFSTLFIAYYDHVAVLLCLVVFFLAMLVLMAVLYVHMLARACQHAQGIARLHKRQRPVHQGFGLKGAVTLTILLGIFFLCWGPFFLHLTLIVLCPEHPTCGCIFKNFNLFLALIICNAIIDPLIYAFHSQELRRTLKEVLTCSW

The target of data set [3] is T2, Melanocortin receptor 4 (Homo sapiens, UniProt P32245). As to the kind of experiment: Agonist activity at human MC4R expressed in CHO cells after 4 hrs by luciferase reporter gene assay relative to alpha-melanocyte stimulating hormone. In kind it is functional, cell-based. The method, boiled down: as §2
For data set [4], the target named is T2, Melanocortin receptor 4. As to the kind of experiment: Agonist activity at human MC4R expressed in CHO cells after 4 hrs by luciferase reporter gene assay. In kind it is functional, cell-based. The settings on record: read-out: pEC50 (converted). The method, boiled down:
as §2

In data set [5] the test system is Rattus norvegicus. As to the kind of experiment: Anorexigenic activity in lean Sprague-Dawley rat assessed as suppression of peptide YY-induced food intake during day light cycle period at 5 mg/kg, po administered 30 mins before peptide YY challenge. Type of data set: functional, organism-based. Also noted: dose 5 mg/kg. The essentials: (§3)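 Sated lean Sprague-Dawley rats with third-ventricle cannulae dosed by oral gavage at 10:30 AM. Vehicle was 50% PEG500/25% EtOH/25% water. 0.23 nmol PYY given ICV in sterile saline at 11:00 AM. Intake logged every half hour through the light period and the dark cycle (6 PM–6 AM). N = 5/group.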

Data set [6] can be described thus: Oral bioavailability in Sprague-Dawley rat at 10 mg/kg. As to conditions: in vivo. Type of data set: ADME, organism-based. The method, boiled down: as §1
For data set [7], the system named is Rattus norvegicus. As to the kind of experiment: Anorexigenic activity in lean Sprague-Dawley rat assessed as suppression of peptide YY-induced food intake during day light cycle period at 25 mg/kg, po administered 30 mins before peptide YY challenge. In kind it is functional, organism-based. Also on record: dose 25 mg/kg. The method, boiled down: as §3
In data set [8] the test system is Rattus norvegicus. Description: Anorexigenic activity in lean Sprague-Dawley rat assessed as suppression of peptide YY-induced nocturnal food intake during dark cycle period at 25 mg/kg, po administered 30 mins before peptide YY challenge. Type of data set: functional, organism-based. Also noted: dose 25 mg/kg. The method, boiled down: as §3
Data set [9] is described as follows: Cmax in Sprague-Dawley rat at 10 mg/kg, po. In kind it is ADME, organism-based. Also on record: dose 10 mg/kg, route oral. As to conditions: in vivo. The method, boiled down: as §1
Data set [10] addresses T1, Melanocyte-stimulating hormone receptor. As to the kind of experiment: Agonist activity at human MC1R expressed in CHO cells after 4 hrs by luciferase reporter gene assay relative to alpha-melanocyte stimulating hormone. Also on record: concentration or dose not given beside the values. Type of data set: functional, cell-based. The method, boiled down:
as §2
Target sequence in this assay (Q01726 whole entry, looked up): as the sequence (Q01726 whole entry) above

Data set [11] deals with Rattus norvegicus. Description: Anorexigenic activity in lean Sprague-Dawley rat assessed as suppression of nocturnal food intake during dark cycle period at 25 mg/kg, po administered prior to onset of nocturnal cycle. In kind it is functional.
Data set [12] in a line: Half life in Sprague-Dawley rat at 10 mg/kg, po. In kind it is ADME, organism-based. Also on record: dose 10 mg/kg, route oral. As to conditions: in vivo. The method, boiled down: as §1
Data set [13] is described as follows: AUC (0 to infinity) in Sprague-Dawley rat at 10 mg/kg, po. Type of data set: ADME, organism-based. Also on record: dose 10 mg/kg, route oral, time infinity. As to conditions: plasma. The method, boiled down:
as §1

Data set [14] has as its system Rattus norvegicus. As to the kind of experiment: Anorexigenic activity in lean Sprague-Dawley rat assessed as suppression of peptide YY-induced food intake at 100 pmol, icv administered 15 mins before peptide YY challenge measured for 3 hrs. In kind it is functional, organism-based. The essentials: (§4)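 Lean Sprague-Dawley rats (~400 g) with third-ventricle cannulae. Saline or 1 nmol SHU9119 given ICV 30 min before vehicle (2% DMSO/saline) or test compound ICV. 0.23 nmol PYY given ICV 15 min later. Powdered chow intake logged every half hour for 3 h. N = 7–8 per group.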

In data set [15] the test system is Rattus norvegicus. As to the kind of experiment: Anorexigenic activity in lean Sprague-Dawley rat assessed as suppression of peptide YY-induced food intake at 100 pmol, icv administered 15 mins before peptide YY challenge measured for 3 hrs in presence of MC4R antagonist SHU9119. In kind it is functional, organism-based. The essentials:
as §4

Activity calls are given as the source filed them. The rule behind the calls is not given here.

T2 sequence (P32245 whole entry): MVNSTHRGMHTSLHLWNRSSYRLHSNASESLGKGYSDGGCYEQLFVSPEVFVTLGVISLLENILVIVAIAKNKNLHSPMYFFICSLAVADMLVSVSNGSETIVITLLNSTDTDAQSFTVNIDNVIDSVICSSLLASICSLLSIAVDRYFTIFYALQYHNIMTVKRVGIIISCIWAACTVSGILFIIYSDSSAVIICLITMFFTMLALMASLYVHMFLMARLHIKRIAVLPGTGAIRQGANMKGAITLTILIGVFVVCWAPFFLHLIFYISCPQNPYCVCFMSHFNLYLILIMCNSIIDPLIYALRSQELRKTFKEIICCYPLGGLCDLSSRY

Take `COc1ccc(N(C(=O)CN2C=CN(c3ccccc3)C(=O)[C@H](Cc3n[nH]c4ccccc34)C2=O)C(C)C)cc1`: in data set [1], the Tmax was 0.67 h. Further, the EC50 in [2] is 15.8 nM; in data set [4], 339 nM. For the same compound, the Activity in data set [3] was determined as 53; in data set [10], 82%. For the same compound, the inhibition result in data set [5], in data set [7] and in data set [8] was “Active” in each case. The compound further yielded a bioavailability in data set [6] of 6.2%. The compound further returned a peak concentration (Cmax) in [9] of 123 ng/mL. For the same compound, the inhibition in vivo at 25 mg/kg in data set [11] is 20%. Besides, the half-life in [12] was 1.5 h. For the same compound, in [13], the AUC(0-inf) is 260 ng·h/mL.

On to `COc1ccc(N(C(=O)CN2C=CN(c3ccccc3)C(=O)C(Cc3n[nH]c4ccccc34)C2=O)C(C)C)cc1` (racemic), for which the Activity turned out to be 45 in [3] and 68% in [10]. In addition, in data set [4], the EC50 is 708 nM. In addition, the inhibition entry in data set [14] was “Active”. Besides, the inhibition result in data set [15] is “inactive”.
